Published values gathered from unrelated publications.
Target: Phosphatidylinositol 4-kinase beta (PI4KB, Homo sapiens, UniProt Q9UBF8)

Cn1cc(-c2cc(F)cc(N3CCn4c(cc5c4CCCC5)C3=O)c2CO)cc(Nc2ccc(N3CCN(C4COC4)CC3)cn2)c1=O  inhibition (enzyme activity, inhibitor; 0.1 µM): -3%
COc1ncccc1-c1cnn2ccc(N3CCN(C(=O)OC(C)C)CC3)nc12  remaining binding (binding, competition with immobilised ligand; 1 µM): 100%
Cn1cncc1[C@](O)(COc1ccc(C#N)cc1-c1ccc(OC(F)(F)F)cc1)c1ccc(C#N)cc1  remaining binding (cell-free assay, competition with immobilised ligand; 1 µM): 94%
Nc1ncc(-c2nc(N3CCOCC3)nc(N3CCOCC3)n2)c(C(F)F)n1  remaining binding (binding, competition with immobilised ligand; 10 µM): 75%
C#Cc1n[nH]c2c(-c3cn([C@@H](C)c4ccccc4)c(=O)[nH]c3=O)cc(F)cc12  inhibition (enzyme activity, inhibitor; 0.1 µM): -2.5%
Cn1cc(-c2cccc(N3CCc4c(sc5c4CC(C)(C)C5)C3=O)c2CO)cc(Nc2ccncn2)c1=O  inhibition (enzyme activity, inhibitor; 1 µM): -4%
Cc1nn(C)cc1-c1nc2c(N3CCN(Cc4ccc(Cl)cc4)CC3)c(Cl)cnc2[nH]1  remaining binding (binding, competition with immobilised ligand; 1 µM): 100%
C#Cc1n[nH]c2c(-c3cn(C(C)c4ccccn4)c(=O)[nH]c3=O)cc(F)cc12 (centres unmarked)  inhibition (enzyme activity, inhibitor; 1 µM): -4.1%
